# Source: ChEMBL document CHEMBL3751740, “New MKLP-2 inhibitors in the paprotrain series: Design, synthesis and biological evaluations” (Bioorg Med Chem, 2016)
# Calls of active or inactive are those of the source. The calls are words filed in the database; no cut-off is given here.
# Experiments:
# [1] = molecular target: T1, Kinesin-like protein KIF20A (Homo sapiens, UniProt O95235); assay: Inhibition of N-terminal MKLP2 (56 to 505 residues) ATPase basal activity isolated from human hepatocellular carcinoma cells by pyruvate kinase/lactate dehydrogenase enzyme linked assay
# T1 sequence (O95235 whole entry): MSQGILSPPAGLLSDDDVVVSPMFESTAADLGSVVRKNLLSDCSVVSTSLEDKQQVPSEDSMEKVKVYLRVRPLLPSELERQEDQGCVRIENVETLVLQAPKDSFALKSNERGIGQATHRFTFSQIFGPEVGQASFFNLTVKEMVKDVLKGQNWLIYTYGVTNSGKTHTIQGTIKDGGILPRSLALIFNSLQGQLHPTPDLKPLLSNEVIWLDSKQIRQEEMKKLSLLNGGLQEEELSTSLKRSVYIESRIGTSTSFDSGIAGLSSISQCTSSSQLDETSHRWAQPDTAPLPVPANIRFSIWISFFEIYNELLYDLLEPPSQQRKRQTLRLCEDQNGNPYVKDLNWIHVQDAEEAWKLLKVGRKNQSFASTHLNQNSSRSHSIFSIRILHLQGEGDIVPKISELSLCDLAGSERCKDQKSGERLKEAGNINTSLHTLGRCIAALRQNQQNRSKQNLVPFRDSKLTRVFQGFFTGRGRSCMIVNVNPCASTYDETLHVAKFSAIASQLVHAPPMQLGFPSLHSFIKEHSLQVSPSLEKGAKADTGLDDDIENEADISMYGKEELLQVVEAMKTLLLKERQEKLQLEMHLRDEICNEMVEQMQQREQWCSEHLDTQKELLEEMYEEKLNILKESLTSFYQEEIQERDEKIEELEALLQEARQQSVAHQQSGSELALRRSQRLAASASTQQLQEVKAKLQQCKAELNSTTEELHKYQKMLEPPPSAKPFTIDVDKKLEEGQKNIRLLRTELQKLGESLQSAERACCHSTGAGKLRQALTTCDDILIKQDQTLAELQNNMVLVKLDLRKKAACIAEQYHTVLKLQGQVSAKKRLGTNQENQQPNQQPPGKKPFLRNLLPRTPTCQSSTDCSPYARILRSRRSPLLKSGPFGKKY
# [2] = molecular target: T1, Kinesin-like protein KIF20A; assay: Inhibition of microtubule-stimulated N-terminal MKLP-2 (56 to 505 residues) ATPase activity isolated from human hepatocellular carcinoma cells by pyruvate kinase/lactate dehydrogenase enzyme linked assay; conditions: read-out: IC50
# Ovis aries [3] = species: Ovis aries; assay: Inhibition of sheep brain tubulin polymerization by UV spectrophotometric analysis; set-up: concentration or dose not given beside the values
# How it was run: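 Tubulin purified from sheep brain by two assembly/disassembly cycles, about 2–3 mg/mL in 0.1 M MES, 0.5 mM MgCl2, 1 mM EGTA, 1 mM GTP, pH 6.6. Compound in DMSO added at 0 °C, then moved to a 37 °C thermostated cell. Assembly followed by turbidity at 350 nm for a few min.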
# KB [4] = assay: Growth inhibition of human KB cells at 10 uM after 72 hrs by MTS assay; assay type: functional; conditions: read-out: GI
# How it was run: (§1)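 KB cells were grown in DMEM with 25 mM glucose and 10% FCS at 37 °C, 5% CO2, and seeded at 500 cells/well. 24 h later, compound in DMSO (1% final) was added at 10 µM or 1 µM for 72 h; controls received DMSO alone. Runs were in duplicate. Viable cells were read with MTS at 490 nm.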
# [5] = molecular target: T2, Chromosome-associated kinesin KIF4A (Homo sapiens) (UniProt O95239); assay: Inhibition of porcine brain microtubule-stimulated human recombinant GST-tagged Kif4A ATPase activity at 15 uM by microplate reader in presence of Mg2+ ATP relative to control
# T2 sequence (whole entry): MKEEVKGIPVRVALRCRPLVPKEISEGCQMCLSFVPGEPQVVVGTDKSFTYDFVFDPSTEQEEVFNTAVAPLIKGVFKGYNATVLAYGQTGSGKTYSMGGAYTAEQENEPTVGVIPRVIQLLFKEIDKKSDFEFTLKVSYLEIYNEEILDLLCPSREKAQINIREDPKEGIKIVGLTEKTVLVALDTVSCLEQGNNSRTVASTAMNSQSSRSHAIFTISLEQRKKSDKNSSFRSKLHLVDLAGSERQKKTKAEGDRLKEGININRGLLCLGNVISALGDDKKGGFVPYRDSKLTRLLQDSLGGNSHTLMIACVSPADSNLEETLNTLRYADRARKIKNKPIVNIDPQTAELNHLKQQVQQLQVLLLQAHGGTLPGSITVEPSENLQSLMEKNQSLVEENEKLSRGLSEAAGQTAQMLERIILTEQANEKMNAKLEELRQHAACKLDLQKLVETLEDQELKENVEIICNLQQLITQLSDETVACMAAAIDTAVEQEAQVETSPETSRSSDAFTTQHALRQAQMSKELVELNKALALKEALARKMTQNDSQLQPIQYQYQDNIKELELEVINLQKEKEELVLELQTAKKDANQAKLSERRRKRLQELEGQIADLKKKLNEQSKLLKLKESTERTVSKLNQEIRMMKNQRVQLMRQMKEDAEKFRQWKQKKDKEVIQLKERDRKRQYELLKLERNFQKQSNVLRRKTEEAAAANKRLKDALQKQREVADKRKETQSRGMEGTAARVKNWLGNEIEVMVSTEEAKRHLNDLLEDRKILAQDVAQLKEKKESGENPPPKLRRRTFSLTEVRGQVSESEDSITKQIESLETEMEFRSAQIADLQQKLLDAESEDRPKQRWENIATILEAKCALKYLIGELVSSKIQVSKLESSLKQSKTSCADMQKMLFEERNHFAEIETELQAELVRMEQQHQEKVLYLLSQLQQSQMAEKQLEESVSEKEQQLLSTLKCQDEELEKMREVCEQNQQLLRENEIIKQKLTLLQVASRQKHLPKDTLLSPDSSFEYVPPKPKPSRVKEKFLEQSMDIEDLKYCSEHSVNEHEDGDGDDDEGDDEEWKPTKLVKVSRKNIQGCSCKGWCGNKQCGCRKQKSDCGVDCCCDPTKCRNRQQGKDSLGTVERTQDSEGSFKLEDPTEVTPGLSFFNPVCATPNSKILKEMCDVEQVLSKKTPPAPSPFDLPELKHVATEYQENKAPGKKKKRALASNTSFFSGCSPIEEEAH
# How it was run: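 Each kinesin motor domain was tested against MT-stimulated ATPase at 22 °C in triplicate, with compounds at 15 µM. Buffer was 7.5 mM PIPES-NaOH pH 7.0 with MgCl2, Taxol, ELIPA reagents and 1.25 mg/mL MTs. Reactions were started with 1 mM Mg2+ATP and read kinetically at 360 nm. Monastrol and AMP-PNP (1 mM) were the controls.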
# Ovis aries [6] = species: Ovis aries; assay: Induction of sheep brain microtubule disassembly by UV spectrophotometric analysis
# How it was run: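 Sheep brain tubulin, purified by two assembly/disassembly cycles and held in MES buffer with GTP at pH 6.6, was polymerized at 37 °C for 10 min. Compound was then added to the MTs at 0 °C and depolymerization was followed over the next few minutes by turbidity at 350 nm.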
# KB [7] = assay: Growth inhibition of human KB cells at 1 uM after 72 hrs by MTS assay; assay type: functional; conditions: read-out: GI; how it was run: as §1
IC50 ([1]; read-out: IC50) [µM],IC50 [2] [µM],inhibition (Ovis aries [3]),inhibition [5] [%],inhibition (Ovis aries [3]; concentration not given here) [%],Activity (Ovis aries [6]),SMILES,inhibition of growth at 10 µM (KB [4]) [%],IC50 [1],inhibition of growth at 1 µM (KB [7]) [%]
1.2,0.23,inactive,< 20,,,COc1ccc2[nH]cc(/C(C#N)=C/c3cccnc3)c2c1,57,,
5.6,5.4,,< 20,54,inactive,COc1ccc2c(/C(C#N)=C/c3cccnc3)c[nH]c2c1,87,,78
,,,< 20,,,CCOC(=O)C1=C(C)NC(=S)NC1c1cccc(O)c1 (configuration not stated),,,
14.3,5.1,,< 20,35,inactive,N#C/C(=C\c1ccc2c(c1)OCO2)c1c[nH]c2ccccc12,100,,11
4.2,3.3,inactive,< 20,,inactive,COc1cccc2[nH]cc(/C(C#N)=C/c3cccnc3)c12,27,,

SMILES,IC50 ([1]; read-out: IC50) [µM],IC50 [2] [µM],inhibition (Ovis aries [3]),inhibition [5] [%],inhibition (Ovis aries [3]; concentration not given here) [%],Activity (Ovis aries [6]),inhibition of growth at 10 µM (KB [4]) [%],IC50 [1],inhibition of growth at 1 µM (KB [7]) [%]
N#C/C(=C\c1cccnc1)c1c[nH]c2ccc(OCc3ccccc3)cc12,,1.3,,< 20,12,inactive,57,Not Active,
